From ChEMBL document CHEMBL1135464, “3-Aryl-2-quinolone derivatives: synthesis and characterization of in vitro and in vivo antitumor effects with emphasis on a new therapeutical target connected with cell migration” (J Med Chem, 2002)

Columns and labels:
[1] = system: U373 MG; test: Cytotoxicity against U-373 MG glioblastomas using MTT colorimetric assay; assay type: functional, cell-based, U-373MG ATCC; conditions: Homo sapiens
Summary of the method: (§1)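 Human tumour lines from ATCC were grown at 37 °C in sealed dishes in MEM with 5% FCS. Cells were seeded at 40000 cells/mL in 96-well plates and left 24 h to plate. Each drug was then tested at six concentrations from 10^-5 to 10^-9 M. Growth was read by colorimetric MTT assay.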

[2] = system: LoVo; test: Cytotoxicity measured on LoVo colon cell line using MTT colorimetric assay; assay type: functional, cell-based; conditions: Homo sapiens; summary of the method: as §1
[3] = system: PC-3; test: Cytotoxicity against prostate cell line PC-3 using MTT colorimetric assay; assay type: functional, cell-based; conditions: Homo sapiens; summary of the method: as §1
[4] = system: T-24; test: Cytotoxicity against T24 bladder cell lines using MTT colorimetric assay; assay type: functional, cell-based; conditions: Homo sapiens; summary of the method: as §1
[5] = system: U-87 MG; test: Cytotoxicity against U-87 MG glioblastomas using MTT colorimetric assay; assay type: functional, cell-based, U-87MG ATCC; conditions: Homo sapiens; summary of the method: as §1
[6] = system: MCF7; test: Cytotoxicity against Breast cancer cell line MCF-7 using MTT colorimetric assay; assay type: functional, cell-based; conditions: Homo sapiens; summary of the method: as §1
[7] = system: A 172; test: Cytotoxicity against A-172 glioblastomas using MTT colorimetric assay; assay type: functional, cell-based; conditions: Homo sapiens; summary of the method: as §1
[8] = system: A-427; test: Cytotoxicity against A-427 nonsmall lung cell line using MTT colorimetric assay; assay type: functional, cell-based; conditions: Homo sapiens; summary of the method: as §1
[9] = system: A549; test: Cytotoxicity against A549 nonsmall lung cell line using MTT colorimetric assay; assay type: functional, cell-based; conditions: Homo sapiens; summary of the method: as §1
[10] = system: J82; test: Cytotoxicity against J82 bladder cell lines using MTT colorimetric assay; assay type: functional, cell-based; conditions: Homo sapiens; summary of the method: as §1
[11] = Evaluated in vivo for maximum tolerated dose and found to be nontoxic; assay type: ADME, organism-based
[12] = system: HCT-15; test: Cytotoxicity against HCT-15 colon cell line using MTT colorimetric assay; assay type: functional, cell-based; conditions: Homo sapiens; summary of the method: as §1
[13] = system: T47D; test: Cytotoxicity against Breast cancer cell line T-47D using MTT colorimetric assay; assay type: functional, cell-based; conditions: Homo sapiens; summary of the method: as §1

| SMILES | IC50 [1] [µM] | IC50 [2] [µM] | IC50 [3] [µM] | IC50 [4] [µM] | IC50 [5] [µM] | IC50 [6] [µM] | IC50 [7] [µM] | IC50 [8] [µM] | IC50 [9] [µM] | IC50 [10] [µM] | MTD [11] [mg/kg] | IC50 [12] [µM] | IC50 [13] [µM] |
| --- | --- | --- | --- | --- | --- | --- | --- | --- | --- | --- | --- | --- | --- |
| COc1cc(OC)c2cc(-c3ccccc3)c(O)nc2c1 | > 10 | > 10 | > 10 | > 10 | > 10 | > 10 | > 10 | > 10 | > 10 | > 10 | 160 | > 10 | > 10 |
| COc1ccc(-c2cc3c(OC)cc(OC)cc3n(CC#N)c2=O)cc1 | > 10 | > 10 | > 10 | > 10 | > 10 | > 10 | > 10 | > 10 | > 10 | > 10 | 160 | > 10 | > 10 |
| COc1ccc(-c2cc3c(OC)cc(OC)cc3n(C)c2=O)cc1 | > 10 | > 10 | > 10 | > 10 | > 10 | > 10 |  | > 10 | > 10 | > 10 | 160 | > 10 | > 10 |
| COc1ccc(-c2cc3c(OC)cc(OC)cc3n(CC(=O)O)c2=O)cc1 | > 10 | > 10 | > 10 | > 10 | > 10 | > 10 | > 10 | > 10 | > 10 | > 10 | 160 | > 10 | > 10 |
| COc1cccc2cc(-c3ccccc3)c(O)nc12 | > 10 | > 10 | > 10 | > 10 | > 10 | > 10 | > 10 | > 10 | > 10 | > 10 | 160 | > 10 | > 10 |
| COc1ccc(-c2cc3c(OC)cc(OC)cc3n(C)/c2=N\Nc2ccccn2)cc1 | > 10 | > 10 | > 10 | > 10 | > 10 | > 10 | > 10 | > 10 | > 10 | > 10 | 160 | > 10 | > 10 |
| COc1ccc(-c2cc3c(OC)cc(OC)cc3n(CCC#N)c2=O)cc1 | > 10 | > 10 | > 10 | > 10 | > 10 | > 10 | > 10 | > 10 | > 10 | > 10 | 160 | > 10 | > 10 |
| COc1ccc(-c2cc3c(OC)cc(OC)cc3n(CC(=O)OCc3ccccc3)c2=O)cc1 | > 10 | > 10 | > 10 | > 10 | > 10 | > 10 | > 10 | > 10 | > 10 | > 10 | 160 | > 10 | > 10 |
| COc1cc(OC)c2cc(-c3ccc(O)cc3)c(O)nc2c1 | > 10 | > 10 | > 10 | > 10 | > 10 | > 10 | > 10 | > 10 | > 10 | > 10 | 160 | > 10 | > 10 |
| COc1ccc(-c2cc3c(OC)cc(OC)cc3nc2O)cc1 |  |  |  |  |  |  |  |  |  |  | 160 |  |  |
| COc1ccc(-c2cc3c(OC)cc(OC)cc3n(C)c2=S)cc1 | > 10 | > 10 | > 10 | > 10 | > 10 | > 10 | > 10 | > 10 | > 10 | > 10 | 160 | > 10 | > 10 |
